Read-outs that look alike come from different tables or passages of the source.
Columns and labels:
bsNOS [1] = molecular target: T1, bsNOS (Bacillus subtilis, UniProt O34453); assay: Imidazole displacement assay, spectral binding constant
T1 sequence (O34453 1-363): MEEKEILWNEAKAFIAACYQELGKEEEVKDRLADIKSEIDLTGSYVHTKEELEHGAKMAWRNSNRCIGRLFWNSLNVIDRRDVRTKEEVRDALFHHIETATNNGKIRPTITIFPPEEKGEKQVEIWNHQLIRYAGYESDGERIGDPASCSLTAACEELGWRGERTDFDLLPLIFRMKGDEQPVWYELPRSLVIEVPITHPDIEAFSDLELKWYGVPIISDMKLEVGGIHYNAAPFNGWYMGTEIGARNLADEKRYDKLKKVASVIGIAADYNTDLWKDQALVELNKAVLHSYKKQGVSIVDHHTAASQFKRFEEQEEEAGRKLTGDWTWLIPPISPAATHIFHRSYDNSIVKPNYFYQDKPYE

B. subtilis = assay: Effect of acriflavine and NOS inhibitors on B. subtilis survival; type: cell-based, Bacillus subtilis
Summary of the method: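 WT (ATCC 23857) and Δnos B. subtilis grown separately to OD600 ≈ 1.0, diluted to OD600 0.6 in LB, then brought up in M9 minimal medium with or without test compound (500 μM final) and/or acriflavine (800 μM final). Treated 30 min at 30 °C, serially diluted in M9, plated on LB agar + 0.5% glucose, 37 °C overnight. CFU counted; % survival relative to untreated cells; ≥3 replicates, mean ± SEM, Student's t test.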

rat nNOS = rat nNOS (Rattus norvegicus, UniProt P29476); assay: Ki with mammalian NOS isoforms: nNOS; type: biochemical; conditions: 6 compared to 2
Sequence of rat nNOS (P29476 whole entry, canonical isoform): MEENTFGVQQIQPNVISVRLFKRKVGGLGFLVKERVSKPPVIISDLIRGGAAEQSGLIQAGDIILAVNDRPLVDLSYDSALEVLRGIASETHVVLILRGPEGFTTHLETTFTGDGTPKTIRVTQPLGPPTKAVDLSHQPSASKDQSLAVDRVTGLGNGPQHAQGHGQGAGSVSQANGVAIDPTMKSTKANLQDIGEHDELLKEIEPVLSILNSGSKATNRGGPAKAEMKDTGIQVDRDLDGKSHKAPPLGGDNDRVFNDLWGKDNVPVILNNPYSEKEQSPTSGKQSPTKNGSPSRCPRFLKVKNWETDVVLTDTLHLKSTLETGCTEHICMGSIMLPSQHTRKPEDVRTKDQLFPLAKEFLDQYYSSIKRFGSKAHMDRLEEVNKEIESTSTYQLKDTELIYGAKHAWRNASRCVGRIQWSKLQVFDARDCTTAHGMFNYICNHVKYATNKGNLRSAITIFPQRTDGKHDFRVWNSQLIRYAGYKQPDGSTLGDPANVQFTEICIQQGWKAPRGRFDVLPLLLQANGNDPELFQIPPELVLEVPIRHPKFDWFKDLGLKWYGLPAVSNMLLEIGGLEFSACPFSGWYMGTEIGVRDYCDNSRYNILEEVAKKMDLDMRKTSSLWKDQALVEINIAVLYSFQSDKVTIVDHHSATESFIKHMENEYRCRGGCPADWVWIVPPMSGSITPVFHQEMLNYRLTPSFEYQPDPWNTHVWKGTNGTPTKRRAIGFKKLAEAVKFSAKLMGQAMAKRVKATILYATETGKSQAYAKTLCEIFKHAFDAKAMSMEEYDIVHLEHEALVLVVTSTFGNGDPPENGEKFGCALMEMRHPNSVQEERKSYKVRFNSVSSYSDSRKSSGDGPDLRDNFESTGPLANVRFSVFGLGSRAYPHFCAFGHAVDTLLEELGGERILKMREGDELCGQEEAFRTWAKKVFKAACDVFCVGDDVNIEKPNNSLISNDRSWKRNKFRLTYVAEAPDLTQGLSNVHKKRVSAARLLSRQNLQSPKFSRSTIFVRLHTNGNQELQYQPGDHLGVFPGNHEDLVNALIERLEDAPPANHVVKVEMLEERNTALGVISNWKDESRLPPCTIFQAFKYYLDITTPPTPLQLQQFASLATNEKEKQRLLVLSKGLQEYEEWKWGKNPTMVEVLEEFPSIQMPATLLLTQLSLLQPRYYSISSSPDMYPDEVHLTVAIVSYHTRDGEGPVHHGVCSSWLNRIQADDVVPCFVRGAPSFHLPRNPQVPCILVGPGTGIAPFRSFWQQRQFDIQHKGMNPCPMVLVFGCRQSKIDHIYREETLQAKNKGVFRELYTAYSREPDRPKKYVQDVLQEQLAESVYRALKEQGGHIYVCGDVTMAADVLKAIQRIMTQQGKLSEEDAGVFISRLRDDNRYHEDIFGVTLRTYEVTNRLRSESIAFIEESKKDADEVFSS

iNOS = iNOS (Homo sapiens, UniProt P35228); conditions: read-out: imidazole KD iNOS; used to calculate KS; cited from earlier work
Sequence of iNOS (P35228 74-504 limits assumed): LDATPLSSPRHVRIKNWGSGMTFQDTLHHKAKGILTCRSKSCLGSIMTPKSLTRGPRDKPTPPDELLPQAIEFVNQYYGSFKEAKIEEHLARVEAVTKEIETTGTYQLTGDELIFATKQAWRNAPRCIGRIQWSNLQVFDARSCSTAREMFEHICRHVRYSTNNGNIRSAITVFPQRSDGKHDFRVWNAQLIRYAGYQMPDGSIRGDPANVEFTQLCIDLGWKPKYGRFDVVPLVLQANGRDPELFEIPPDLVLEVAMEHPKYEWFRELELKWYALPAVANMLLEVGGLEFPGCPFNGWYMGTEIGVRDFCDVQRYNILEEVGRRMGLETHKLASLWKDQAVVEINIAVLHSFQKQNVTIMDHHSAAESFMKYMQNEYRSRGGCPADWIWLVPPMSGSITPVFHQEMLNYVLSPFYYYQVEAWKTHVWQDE

bsNOS [2] = molecular target: T1, bsNOS; conditions: read-out: imidazole KD bsNOS; used to calculate KS; cited from earlier work
[3] = KS bsNOS (+H4B), presence of 50 μM H4B
[4] = KS bsNOS (−H4B), absence of H4B

Row | Compound | Kd (bsNOS [1]; [3]) | Kd (bsNOS [1]; [4]) | further results
1 | NC(=NCCCC(N)C(=O)O)NO [N-ω-hydroxy-L-arginine (L-NNA), N-ω-hydroxy-L-arginine, reference compound] | 1.9 ± 0.1 µM | – | –
2 | Cc1cc(N)nc(CCc2cc(N)cc(CCc3cc(C)cc(N)n3)c2)c1 [compound 1] | 1.9 ± 0.1 µM | 0.91 ± 0.08 µM | fold difference in binding (KS) to bsNOS in presence vs absence of H4B (bsNOS [1]; 50 μM H4B vs no H4B): 2 fold
3 | Cc1cc(N)nc(CCc2cc(CN)cc(CCc3cc(C)cc(N)n3)c2)c1 [compound 2] | 47 ± 2 µM | 15 ± 3 µM | bacterial growth inhibition (in words) (B. subtilis; B. subtilis): good inhibitor of bacterial growth
4 | Cc1cc(N)nc(CCc2cc(CCCN)cc(CCc3cc(C)cc(N)n3)c2)c1 [compound 3] | 19 ± 1 µM | 16 ± 1 µM | –
5 | CNc1cc(C)cc(CCc2cc(C#N)cc(CCc3cc(C)cc(N)n3)c2)n1 [compound 4, 3-(2-(6-Amino-4-methylpyridin-2-yl)ethyl)-5-(2-(4-methyl-6-(methylamino)pyridin-2-yl)ethyl)benzonitrile] | 19 ± 2 µM | 12 ± 1 µM | –
6 | Cc1cc(N)nc(CCc2cc(CN)cc(CCc3ccc4cc[nH]c4n3)c2)c1 [compound 6, 6-(3-(2-(1H-Pyrrolo[2,3-b]pyridin-6-yl)ethyl)-5-(aminomethyl)phenethyl)-4-methylpyridin-2-amine] | 12 ± 4 µM | 10 ± 2 µM | fold decrease of potency toward nNOS compared to 2 (rat nNOS): > 4 fold
7 | c1c[nH]cn1 [imidazole] | – | – | Kd (iNOS): 158 µM; Kd (bsNOS [2]): 384 µM
8 | acriflavine [reference compound] | – | – | bacterial growth, % of control (B. subtilis; ACR alone (800 μM), 30 min): 23%
